The text below walks through data of publication PMC6087491 (Bioorganic & medicinal chemistry, 2018).

Like-named read-outs stand apart in the source and are kept apart here. Where only a bound is given, the exact number is not on record here.

For data set [1], the system named is CAR cell line. Put plainly: MTT antiproliferative assay against cisplatin-resistant oral squamous. It counts as cell-based, human. The procedure, abridged: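 Cells are a CAL27-derived line selected through 10 cycles of 10–80 μM cisplatin and maintained in DMEM/10% FBS with penicillin, streptomycin, 2 mM L-glutamine and 80 μM cisplatin. They were seeded at 2×10^4 cells/well and exposed to 0–100 μM test compound (0.5% DMSO vehicle) for 48 or 72 h. MTT (500 μg/ml) was added for 4 h at 37 °C, formazan was dissolved in DMSO, and A570 was read. Viability is expressed as % of control.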

Data set [2] concerns CAR xenograft. Put plainly: In vivo antitumor activity in CAR xenograft nude mouse model. Further details: species or system BALB/c nude mice. The procedure, abridged: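 Male 4-week-old BALB/c nude mice; CAR cells (cisplatin-resistant CAL27, cultured with 80 μM cisplatin), 1×10^7/mouse in medium:Matrigel 1:1, injected s.c. into flank. At ~50 mm3 (day 22), randomised into four groups; test compound oral 25, 50 or 100 mg/kg once daily ×30 in 1,2-propanediol; controls vehicle only. Caliper tumor size ([…]); tumors excised, weighed day 31.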

Data set [3] is described as follows: Toxicity monitoring and blood biochemical analysis in CAR xenograft nude mice. It counts as in vivo, BALB/c nude mice.
Data set [4] in a line: Preliminary pharmacokinetic study of compound 12 in rats. The following applies: single oral 100 mg/kg, PO-1 and PO-2 formulations, 0.5-24 h.
The mark [5] stands for this setting: read-out: IC50 (concentration for 50% antiproliferative effect), CAR cells, 48 h.
The mark [6] stands for this setting: read-out: IC50 (concentration for 50% antiproliferative effect), CAR cells, 72 h.

For “(E)-5-(4-((3-Hydroxy-2-(hydroxymethyl)-2-methylpropanoyl)oxy)styryl)-1,3-phenylene diacetate [Compound 22]”, the IC50 in data set [1] (setting [5]) worked out at 103 ± 4.58 µM; in data set [1] (setting [6]) it was 116 ± 3.96 µM.

As to “(E)-5-(4-Hydroxystyryl)-1,3-phenylene bis(3-hydroxy-2-(hydroxymethyl)-2-methylpropanoate) [Compound 24]”, the IC50 in data set [1] (setting [5]) was 90.4 ± 3.65 µM; in data set [1] (setting [6]), 76.9 ± 3.22 µM.

`COc1cc(/C=C/c2ccc(OC(=O)C(C)(CO)CO)cc2)cc(OC)c1` [Compound 12, 4-(3,5-Dimethoxystyryl)phenyl-3-hydroxy-2-(hydroxymethyl)-2-methylpropanoate]: in data set [2] (25, 50 and 100 mg/kg PO once daily for 30 days), the “inhibitory effects on CAR tumor size and weight” value was “dose- and time-dependent inhibitory effects”. In addition, the antitumor activity result in data set [2] (lowest oral dose 25 mg/kg/day) was “Obvious antitumor activity”. Further, in data set [3] (25, 50 and 100 mg/kg PO QD×30), the “changes in body weight, food consumption and behavior vs untreated control” value is given as “no obvious changes”. Besides, the “blood analysis, 12-fed groups vs control group” value in data set [3] (total protein, albumin, creatinine, BUN, uric acid, glucose, 25-100 mg/kg QD×30) was “no significant difference”. The “blood concentration of compound 12” value in data set [4] is listed as “not detected”.

Consider “(E)-5-(4-((3-Hydroxy-2-(hydroxymethyl)-2-methylpropanoyl)oxy)styryl)-1,3-phenylene diacetate [Compound 23]”, for which the values for the IC50 in data set [1] (setting [5]) and in data set [1] (setting [6]) were 54.9 ± 2.59 µM and 114 ± 3.25 µM, respectively.

In the case of `N.N.[Cl][Pt][Cl]` [Cisplatin, reference compound], the IC50 in data set [1] (setting [5]) and in data set [1] (setting [6]) was > 100 µM each time.

Consider “4-[(E)-2-(3,5-dimethoxyphenyl)ethenyl]phenol [Pterostilbene, reference compound]”, for which the figures for the IC50 in data set [1] (setting [5]) and in data set [1] (setting [6]) were 100 ± 4.78 µM and 98.3 ± 5.21 µM, respectively.

On to “(E)-4-(3,5-Dihydroxystyryl)phenyl 3-hydroxy-2-(hydroxymethyl)-2-methylpropanoate [Compound 20]”, for which the figures for the IC50 in data set [1] (setting [5]) and in data set [1] (setting [6]) were 52 ± 2.6 µM and 50.3 ± 1.98 µM, respectively.

Take “(E)-4-(3-Hydroxy-5-((3-hydroxy-2-(hydroxymethyl)-2-methylpropanoyl)oxy) styryl)phenyl 3-hydroxy-2-(hydroxymethyl)-2-methylpropanoate [Compound 25]”: the IC50 was 105 ± 1.98 µM in data set [1] (setting [5]) and 113 ± 2.77 µM in data set [1] (setting [6]).

For the compound “(E)-4-(3-Acetoxy-5-methoxystyryl)phenyl 3-hydroxy-2-(hydroxymethyl)-2-methylpropanoate [Compound 18]”, the IC50 in data set [1] (setting [5]) is 169 ± 3.19 µM; in data set [1] (setting [6]), 133 ± 2.45 µM.

In the case of “(E)-4-(3-Acetoxy-5-((3-hydroxy-2-(hydroxymethyl)-2-methylpropanoyl)oxy) styryl)phenyl 3-hydroxy-2-(hydroxymethyl)-2-methylpropanoate [Compound 27]”, the IC50 in data set [1] (setting [5]) came to 122 ± 2.69 µM; in data set [1] (setting [6]), 119 ± 2.19 µM.
